GALR2 blocker: antagonists of human galanin receptor 2 (GALR2); O43603; GALR2-expressing cells, antagonist mode; AID 828; inhibition, % at 4 µM; hit rate 0.39% among 140,000;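 further: cells stimulated with galanin 1-16 at roughly its EC80; 0% = agonist challenge control and 100% = basal control without agonist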
Target sequence (O43603 whole entry, looked up): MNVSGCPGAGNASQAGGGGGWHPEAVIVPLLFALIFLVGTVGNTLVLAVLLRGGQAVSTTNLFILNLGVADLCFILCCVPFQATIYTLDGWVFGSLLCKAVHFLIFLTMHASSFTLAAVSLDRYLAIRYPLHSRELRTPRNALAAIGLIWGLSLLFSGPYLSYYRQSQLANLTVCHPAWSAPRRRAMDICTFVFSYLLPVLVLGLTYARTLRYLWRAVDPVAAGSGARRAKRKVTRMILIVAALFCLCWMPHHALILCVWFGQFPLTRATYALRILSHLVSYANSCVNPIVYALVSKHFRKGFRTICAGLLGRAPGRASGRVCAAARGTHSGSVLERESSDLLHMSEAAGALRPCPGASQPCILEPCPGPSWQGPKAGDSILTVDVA
GALR2 ag: agonists of human galanin receptor 2 (GALR2) | O43603 | GALR2-expressing cells, agonist activation read-out | activation, % (concentration not given with the values) | hit rate 0.48% among 140,000; in the data active means activation above about 5%, passing the limit was not always enough;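 further: 0% = vehicle buffer wells and 100% = reference agonist at full effect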
S1P2 ag: activates the human S1P2 receptor | O95136 | S1P2-expressing cell line, agonist reporter read-out | activation, % at 4.5 µM | hit rate 0.46% among 97,000 | AID 729; in the data active means activation above about 16%;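 further: 0% = vehicle low control and 100% = maximal reference agonist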
HIV Rev-RRE inh: disrupts HIV-1 Rev binding to RRE RNA; Rev peptide-RRE RNA binding, FRET; AID 704; hit rate 0.79% among 97,000; inhibition, % at 8 µM;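 active means inhibition above the screen-wide mean plus 3 SD, cut at about 35% in these data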;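 further: 0% = median DMSO wells and 100% = median Neomycin B control wells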
Target sequence (P05866 whole entry, looked up): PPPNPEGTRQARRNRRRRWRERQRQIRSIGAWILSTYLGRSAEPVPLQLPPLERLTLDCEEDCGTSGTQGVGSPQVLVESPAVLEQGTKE
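Test system: Cy5-tagged RRE RNA duplex with fluorescein-tagged Rev peptide | Read-out: % inhibition of FRET ratio versus controls | Probe or stimulus: Labelled Rev peptide | Incubation: 5 min RNA-compound premix plus 15 min binding step, 25 °C | Technique: FRET fluorescence readout | Benchmarks: DMSO low control, neomycin B high control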
EphB4 ephrin blk: EphB4-ephrin-B2 interaction antagonism. AID 720. P54760. hit rate 0.15% among 97,000. inhibition, % at 7 µM. EphB4 LBD / TNYL-RAW-Alexa532 peptide, fluorescence polarization;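 active means inhibition above the screen-wide mean inhibition plus 3 SD, cut at about 15% in these data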;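 further: 0% = DMSO wells and 100% = excess unlabeled TNYL-RAW peptide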
S1P2 antag: antagonists of human S1P2 receptor; O95136; cell-based S1P2 antagonist assay, inhibition at 5 uM; inhibition, % at 5 µM; hit rate 0.21% among 97,000; AID 736; in the data active means inhibition above about 45%;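 further: CRE beta-lactamase reporter cells expressing human S1P2 stimulated with S1P; 0% = agonist at EC80 alone and 100% = agonist plus reference antagonist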
GALR2 ant conf: confirmation of human galanin receptor 2 (GALR2) antagonists. shares compounds with GALR2 blocker. GALR2-expressing cells, antagonist mode, inhibition. inhibition, % at 4 µM. hit rate 60% among 480. AID 866;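 further: cells stimulated with galanin at about its EC80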
BLA inhib ctr: beta-lactamase inhibition, GALR2 counterscreen. AID 867. shares compounds with GALR2 blocker. inhibition, % at 4.2 µM. hit rate 36% among 480. CHO NFAT-BLA reporter, beta-lactamase FRET, thapsigargin-stimulated;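 active means inhibition above the mean inhibition across tested compounds plus 3 SD, cut at about 27% in these data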;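 further: 0% = 500 nM thapsigargin stimulated wells and 100% = unstimulated BSA only wells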
Numbers without * were called inactive; . = not tested or not shown; [ ] = dose if it differs, or a comment. This is a sample that favours compounds with a hit; in the whole collection about 1.8% have one here. Unless noted, no stated cut-off is given here; in the data, active means inhibition above about 27%; inactive means the rest.

SMILES	GALR2 blocker	GALR2 ag	S1P2 ag	HIV Rev-RRE inh	EphB4 ephrin blk	S1P2 antag	GALR2 ant conf	BLA inhib ctr
Cc1ccc(C(=O)N/C(=C/c2cccs2)C(=O)NCc2ccco2)cc1	27*	-1	.	.	.	.	6	-2
COc1ccccc1NC(=O)CN1CCC(n2nnc3cc(F)ccc32)CC1	3	-2	8	14	-2	-5	.	.
Cc1ccccc1NC(=O)/C=C/c1ccc([N+](=O)[O-])s1	34*	1	.	.	.	.	60*	62*
Cc1nc2ccc(NC(=O)c3cc(S(=O)(=O)N(C)c4ccccc4)ccc3Cl)cc2s1	37*	4	.	.	.	.	31*	5
O=C(/C=C/c1ccccc1F)c1cccc([N+](=O)[O-])c1	-3	-1	.	.	.	.	.	.
CCN(CC)c1ccc2cc(-c3nc(-c4ccc(OC)cc4)cs3)c(=O)oc2c1	78*	-4	.	.	.	.	75*	85*
C#CCOCCOCCOCCNc1nc(N2CCN(C(=O)Cn3cc(CCCN=C(N)N)nn3)CC2)nc(N2CCN(C(=O)[C@H]([C@@H](C)CC)n3cc(CCCN=C(N)N)nn3)CC2)n1	3	-1	.	.	.	.	.	.
Cc1ccc(C(=O)N/C(=C\c2cccs2)C(=O)NCc2cccnc2)cc1	17	-1	.	.	.	.	.	.
O=C(OCn1ncc(Cl)c(Cl)c1=O)c1ccc(C(F)(F)F)cc1	34*	-4	-10	12	4	24	43*	12
C(=N\Nc1nc2ccccc2[nH]1)/c1cccs1	29*	-3	-4	-1	-3	15	27	13
Cc1c(Cl)c(C(=O)N2CCCC2)nn1C	-1	-1	.	.	.	.	.	.
CCN(CC)C(=O)Cn1c(=O)c2ccccc2n2c(=S)sc(-c3cccc(C)c3)c12	-4	0	.	.	.	.	.	.
COc1cc2nc(/C=C/c3ccc(N(C)C)cc3)sc2cc1SC	52*	5.2*	.	.	.	.	60*	67*
CN(CC(=O)N1CCN(c2ccccn2)CC1)S(=O)(=O)c1ccccc1	7	-2	-11	6	0	1	.	.
O=C(Cc1ccccc1)Nc1nc2ccccc2[nH]1	9	-1	-4	11	0	16	.	.
c1ccc(Cn2nnc3c(NCc4ccc5c(c4)OCO5)nc(C4CC4)nc32)cc1	0	-2	-6	4	-8	-3	.	.
CC(=O)C1=C(c2ccc(Br)cc2)C(=O)c2ccccc2C1=O	35*	-2	.	.	.	.	26	16
O=C(Nc1nc(-c2ccccc2)ns1)c1cccs1	36*	-1	-3	5	-6	-5	5	-5
COCCCn1c(SCC(=O)Nc2nnc(C)s2)nnc1-c1ccoc1C	-10	-3	-7	6	2	4	.	.
COc1cccc(N2CCN(c3ncnc4c3[nH]c3ccc(F)cc34)CC2C)c1 (centres undefined)	51*	-2	-4	-1	9	105*	72*	58*
Cc1ccsc1/C=N/Nc1nc2ccccc2[nH]1	32*	-1	.	.	.	.	38*	12
Cn1cnc([N+](=O)[O-])c1S(=O)(=O)c1cccc(Cl)c1	47*	-4	.	.	.	.	43*	21
Cc1ccc(C(OCCN(C)C)c2cccc(C(F)(F)F)c2)cc1 (centres undefined)	-18	-2	.	.	.	.	.	.
CCOCCn1c(=NC(=O)/C=C/c2ccccc2Cl)sc2cc(NC(C)=O)ccc21	10	3	.	.	.	.	.	.
CC1CC(=O)Nc2ccccc2N1S(=O)(=O)c1cccc(Cl)c1 (centres undefined)	-1	-1	.	.	.	.	.	.
SMILES	GALR2 blocker	GALR2 ag	S1P2 ag	HIV Rev-RRE inh	EphB4 ephrin blk	S1P2 antag	GALR2 ant conf	BLA inhib ctr
O=C(NCc1cccnc1)/C(=C\c1ccc(-c2ccc(Br)cc2)o1)S(=O)(=O)c1ccccc1	37*	0	.	.	.	.	41*	27*
O=C1CC(c2ccc(S(=O)(=O)NCc3ccncc3)cc2)CN1 (centres undefined)	7	-3	0	5	-7	14	.	.
Cc1ccc(S(=O)(=O)N[C@H](C(=O)Oc2ccc3c(C(F)(F)F)cc(=O)oc3c2)c2ccccc2)cc1	44*	-1	-8	58*	-5	58*	22	36*
O=C(N/N=C/c1ccc(-c2cccc(C(F)(F)F)c2)o1)c1ccccc1O	1	-2	.	.	.	.	.	.
O=C1C=CC(=O)C(C2=C3C(=O)N(CCc4ccccc4)CC(=O)N3CCC2)=C1	39*	0	.	.	.	.	60*	81*
CCN(C(=S)Nc1ccc(Oc2ccccc2)cc1)c1ccccc1	9	0	.	.	.	.	.	.
Cc1cnc(NC(=O)Cc2c[nH]c3ccccc23)s1	33*	-3	-7	-1	-4	10	25	5
CCOc1ccc(S(=O)(=O)NCc2ccncc2)cc1	34*	-4	-5	2	4	64*	53*	8
Nc1c(C(=O)Nc2nc3ccccc3s2)sc2nc(-c3cccs3)ccc12	41*	0	-13	133*[fluorescence artefact?]	3	73*	49*	49*
CCn1c(C)cc(/C=C2\NC(=O)N(Cc3ccc(Cl)cc3)C2=O)c1C	-19	1	-3	11	-2	17	.	.
CCOC(=O)COc1ccc(S(=O)(=O)NCc2ccncc2)cc1	33*	-1	-4	6	5	43	33*	1
Cc1ccc(C(=O)OCn2ncc(Cl)c(Cl)c2=O)cc1	85*	-2	-5	-4	-4	80*	94*	71*
CCc1nc(N)c(C#N)c(-c2ccc(OC)c(OC)c2)c1C	5	1	-1	-4	-4	-20	.	.
Cc1sc2ncnc(NCC3COc4ccccc4O3)c2c1C (centres undefined)	39*	0	.	.	.	.	46*	11
CCCCCCOc1ccc(NC(=O)CC2C(=O)N(CC)C(=S)N2Cc2ccco2)cc1 (centres undefined)	-1	1	.	.	.	.	.	.
